Experimental data reported in ChEMBL document CHEMBL1141075, “4-Oxo-4,7-dihydrothieno[2,3-b]pyridines as non-nucleoside inhibitors of human cytomegalovirus and related herpesvirus polymerases” (J Med Chem, 2005).

Tests used:
[1] = Toxicity on uninfected human foreskin fibroblast cells determined in microscopic evaluation and quantitative neutral red dye uptake assay; format: cell-based; settings: uninfected human foreskin fibroblast (HFF) cells
Method in brief: (§1)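 Uninfected cells were seeded as subconfluent monolayers and exposed to compound for 3 days. Viability was judged both by microscopic inspection and by quantitative neutral red dye uptake, giving CC50.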

Vero [2] = assay: cells; settings: Chlorocebus sabaeus, 1 h
Vero [3] = assay: cells; settings: Chlorocebus sabaeus, 1 h; remark: listed apart in the source
Vero [4] = assay: cells; settings: Chlorocebus sabaeus, 1 h; remark: listed apart in the source
Vero [5] = assay: cells; settings: Chlorocebus sabaeus, 1 h; remark: listed apart in the source
Vero [6] = assay: cells; settings: Chlorocebus sabaeus, 1 h; remark: listed apart in the source
Vero [7] = assay: cells; settings: Chlorocebus sabaeus, 1 h; remark: listed apart in the source
Vero [8] = assay: cells; settings: Chlorocebus sabaeus, 1 h; remark: listed apart in the source
Vero [9] = assay: cells; settings: Chlorocebus sabaeus, 1 h; remark: listed apart in the source
[10] = Toxicity on uninfected African green monkey kidney cells determined in microscopic evaluation and quantitative neutral red dye uptake assay; format: cell-based; settings: chlorocebus sabaeus, uninfected African green monkey kidney (Vero) cells; method in brief: as §1
Vero [11] = assay: cells; settings: Chlorocebus sabaeus, 1 h; remark: listed apart in the source
[12] = biological target: T1, DNA polymerase catalytic subunit (Herpes simplex virus (type 1 / strain 17), UniProt P04293); assay: Inhibition of herpes simplex virus type 1 DNA polymerase (95 uL) activity in a solution containing […] HEPES (pH 7.5), incubation for 12 minutes at 26 degrees C; parameters: species or system Human alphaherpesvirus 1
T1 sequence (P04293 whole entry): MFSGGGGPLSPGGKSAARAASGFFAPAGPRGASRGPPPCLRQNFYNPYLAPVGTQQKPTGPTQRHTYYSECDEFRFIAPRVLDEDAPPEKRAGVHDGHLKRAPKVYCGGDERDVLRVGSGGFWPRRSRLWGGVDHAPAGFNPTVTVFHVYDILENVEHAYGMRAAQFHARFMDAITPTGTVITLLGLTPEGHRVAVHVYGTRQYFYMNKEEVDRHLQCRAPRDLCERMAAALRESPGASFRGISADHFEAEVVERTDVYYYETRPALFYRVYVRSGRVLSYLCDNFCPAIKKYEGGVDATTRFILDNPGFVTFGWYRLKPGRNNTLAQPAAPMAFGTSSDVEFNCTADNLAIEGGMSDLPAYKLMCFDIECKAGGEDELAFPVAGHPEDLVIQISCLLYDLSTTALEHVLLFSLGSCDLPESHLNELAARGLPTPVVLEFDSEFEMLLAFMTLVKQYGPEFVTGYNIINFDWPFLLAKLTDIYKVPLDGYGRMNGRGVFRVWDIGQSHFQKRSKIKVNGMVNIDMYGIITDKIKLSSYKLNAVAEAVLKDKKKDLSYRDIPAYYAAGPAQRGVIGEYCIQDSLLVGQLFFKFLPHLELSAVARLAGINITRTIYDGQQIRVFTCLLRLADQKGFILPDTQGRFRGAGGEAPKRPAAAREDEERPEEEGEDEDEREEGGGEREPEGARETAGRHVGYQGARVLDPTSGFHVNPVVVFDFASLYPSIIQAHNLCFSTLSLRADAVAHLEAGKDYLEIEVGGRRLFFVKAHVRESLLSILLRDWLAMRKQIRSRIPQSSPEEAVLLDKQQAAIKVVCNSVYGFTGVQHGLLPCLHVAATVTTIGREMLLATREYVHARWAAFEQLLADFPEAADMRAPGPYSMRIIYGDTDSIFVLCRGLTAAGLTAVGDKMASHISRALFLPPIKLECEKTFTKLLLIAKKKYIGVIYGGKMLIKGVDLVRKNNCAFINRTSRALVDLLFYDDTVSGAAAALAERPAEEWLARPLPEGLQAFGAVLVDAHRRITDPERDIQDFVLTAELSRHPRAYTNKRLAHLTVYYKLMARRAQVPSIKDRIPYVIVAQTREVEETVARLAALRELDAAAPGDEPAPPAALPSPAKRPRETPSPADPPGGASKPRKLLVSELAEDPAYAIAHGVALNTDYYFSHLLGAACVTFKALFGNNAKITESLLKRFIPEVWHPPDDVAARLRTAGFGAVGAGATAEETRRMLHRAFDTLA

HFF [13] = assay: Antiviral activity against human cytomegalovirus (Davis strain) grown on human foreskin fibroblast cells determined by reduction in plaque formation upon incubation at 37 degrees C with the compound dissolved in DMSO; format: functional, cell-based
[14] = biological target: T2, DNA polymerase alpha catalytic subunit (Homo sapiens, UniProt P09884); assay: Inhibition of human alpha DNA polymerase (95 uL) activity in a solution containg […] HEPES (pH 7.5) upon incubation for 12 minutes at 26 degrees C with the compound dissolved in DMSO
T2 sequence (P09884 whole entry): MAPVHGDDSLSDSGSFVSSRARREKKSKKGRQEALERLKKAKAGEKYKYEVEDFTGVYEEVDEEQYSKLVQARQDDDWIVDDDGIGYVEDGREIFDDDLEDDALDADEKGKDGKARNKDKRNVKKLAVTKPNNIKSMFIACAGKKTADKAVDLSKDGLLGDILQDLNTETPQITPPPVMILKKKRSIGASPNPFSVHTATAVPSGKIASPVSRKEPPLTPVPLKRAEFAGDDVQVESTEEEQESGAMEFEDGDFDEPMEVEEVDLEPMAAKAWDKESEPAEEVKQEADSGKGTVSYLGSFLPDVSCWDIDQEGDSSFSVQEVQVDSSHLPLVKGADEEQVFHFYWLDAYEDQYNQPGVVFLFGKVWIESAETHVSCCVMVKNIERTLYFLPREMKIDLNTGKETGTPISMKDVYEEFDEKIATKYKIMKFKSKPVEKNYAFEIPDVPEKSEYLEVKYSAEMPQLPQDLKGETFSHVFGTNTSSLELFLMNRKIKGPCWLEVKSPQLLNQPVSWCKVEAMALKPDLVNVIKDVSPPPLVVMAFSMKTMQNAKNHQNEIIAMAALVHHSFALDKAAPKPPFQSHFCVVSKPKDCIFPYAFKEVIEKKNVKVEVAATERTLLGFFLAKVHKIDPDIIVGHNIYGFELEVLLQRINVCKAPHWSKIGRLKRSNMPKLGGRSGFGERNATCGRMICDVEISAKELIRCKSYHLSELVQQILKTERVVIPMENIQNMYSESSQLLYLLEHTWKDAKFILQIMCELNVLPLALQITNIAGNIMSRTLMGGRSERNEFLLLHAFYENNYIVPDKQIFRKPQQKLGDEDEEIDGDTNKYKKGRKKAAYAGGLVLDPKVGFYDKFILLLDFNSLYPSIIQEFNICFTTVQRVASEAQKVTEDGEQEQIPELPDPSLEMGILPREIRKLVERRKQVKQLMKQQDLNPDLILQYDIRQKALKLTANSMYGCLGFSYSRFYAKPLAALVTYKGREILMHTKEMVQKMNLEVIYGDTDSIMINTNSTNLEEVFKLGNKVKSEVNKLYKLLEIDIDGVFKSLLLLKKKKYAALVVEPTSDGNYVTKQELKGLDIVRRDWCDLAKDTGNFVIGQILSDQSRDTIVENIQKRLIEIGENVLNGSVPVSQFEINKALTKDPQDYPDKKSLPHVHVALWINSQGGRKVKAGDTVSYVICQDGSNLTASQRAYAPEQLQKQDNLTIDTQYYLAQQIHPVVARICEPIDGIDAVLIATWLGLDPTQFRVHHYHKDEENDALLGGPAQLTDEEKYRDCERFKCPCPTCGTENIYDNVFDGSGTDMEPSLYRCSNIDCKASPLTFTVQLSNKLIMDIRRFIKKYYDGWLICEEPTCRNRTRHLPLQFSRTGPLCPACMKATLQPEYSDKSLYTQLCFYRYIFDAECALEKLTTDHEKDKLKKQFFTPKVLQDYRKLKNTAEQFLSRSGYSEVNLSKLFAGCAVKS

Vero [15] = assay: Antiviral activity against herpes simplex virus type 1 (KOS strain) grown on human foreskin fibroblast cells determined by vedduction in plaque formation upon incubation at 37 degrees C with the compound dissolved in DMSO until plaque were formed; format: functional, cell-based
Method in brief: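 HSV-1 KOS, about 50 PFU per well, was adsorbed for 1 h at 37 °C. The inoculum was then replaced with drug dilutions from 200-fold DMSO stocks in DMEM containing 10% FBS and 0.8% carboxymethyl cellulose. Cultures were kept at 37 °C until plaques appeared. Plaques were counted microscopically or by crystal violet staining (0.1% in 20% ethanol). IC50 came from linear regression of % inhibition relative to the uninhibited control.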

HFF [16] = assay: Antiviral activity against Varicella-Zoster virus (Webster strain) grown on human foreskin fibroblast cells determined by vedduction in plaque formation upon incubation at 37 degrees C with the compound dissolved in DMSO until plaque were formed; format: functional, cell-based
Method in brief: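 Monolayers of human foreskin fibroblasts were infected with about 50 PFU per well for 1 h at 37 °C. The inoculum was then replaced with DMEM containing 10% FBS, 0.8% carboxymethyl cellulose and diluted compound from 200-fold DMSO stocks. Plates were incubated at 37 °C until plaques formed. Plaques were counted microscopically or after 0.1% crystal violet staining. IC50 came from linear regression of % inhibition versus untreated controls.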

HFF [17] = assay: Antiviral activity against human cytomegalovirus Ad169 (V823A) plaque forming unit grown on Human foreskin fibroblast cells upon incubation for 1 hour at 37 degrees C with compound dissolved in DMSO; format: functional, cell-based
Method in brief: (§2)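 Plaque reduction: about 50 PFU added per well of a 24-well dish of the appropriate cells, 1 h at 37 °C, then the inoculum was replaced by drug-containing DMEM with 10% FBS and 0.8% carboxymethyl cellulose. DMSO stocks were 200-fold. Plates were held at 37 °C until plaques formed. Plaques were counted microscopically or after crystal violet stain. Percent inhibition was taken against the uninhibited control, with IC50 by linear regression.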

HFF [18] = assay: Antiviral activity against human cytomegalovirus Ad169 (WT) plaque forming unit grown on Human foreskin fibroblast cells upon incubation for 1 hour at 37 degrees C with compound dissolved in DMSO; format: functional, cell-based; method in brief: as §2

SMILES	CC50 [1] [µM]	IC50 (Vero [2]) [µM]	IC50 (Vero [3]) [µM]	IC50 (Vero [4]) [µM]	IC50 (Vero [5]) [µM]	IC50 (Vero [6]) [µM]	IC50 (Vero [7]) [µM]	IC50 (Vero [8]) [µM]	IC50 (Vero [9]) [µM]	CC50 [10] [µM]	IC50 (Vero [11]) [µM]	IC50 [12] [µM]	IC50 (HFF [13]) [µM]	IC50 [14] [µM]	IC50 (Vero [15]) [µM]	IC50 (HFF [16]) [µM]	IC50 (HFF [17]) [µM]	IC50 (HFF [18]) [µM]
Nc1nc2c(ncn2COCCO)c(=O)[nH]1 [ACYCLOVIR]	> 100	> 10	2.4	3.5	5.4	> 10	> 10	2.8	> 10	> 100	4.4	–	–	–	–	–	–	–
Cn1cc(C(=O)NCc2ccc(Cl)cc2)c(=O)c2cc(CCCO)sc21	> 100	–	–	–	–	–	–	–	–	> 100	–	0.5	0.6	> 40	3	0.09	–	–
Nc1nc2c(ncn2COC(CO)CO)c(=O)[nH]1 [GANCICLOVIR]	> 100	–	–	–	–	–	–	–	–	> 100	–	–	–	–	–	–	0.8	0.8
